Data published in ChEMBL document CHEMBL5705899 (Biochem J, 2014).
Active and inactive are the calls of the source. The calls are words filed in the database; no cut-off is given here.

How the values were obtained:
U2OS [1] = assay: Inhibition of PI3K in human U2OS cells expressing FLAG-tagged SGK3 assessed as reduction in AKT phosphorylation at T308 residues at 0.01 to 1 uM 1 hr by immunoblot analysis; format: cell-based; settings: dose 0.01-1 µM
Procedure, shortened: (§1)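 Flp-In T-REx U2OS cells were grown in McCoy medium with 10% FBS. Expression of C-terminally FLAG-tagged full-length SGK3 was induced with 0.01 mg/ml doxycycline for 24 h. Cells were treated with inhibitor for 1 h and lysed in phosphatase-inhibitor buffer. Lysates were cleared at 16000 g for 10 min at 4°C, protein was measured by Bradford, and phosphorylation was read by immunoblot with ECL detection.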

[2] = biological target: Serine/threonine-protein kinase tousled-like 1 (Homo sapiens) (UniProt Q9UKI8); assay: Inhibition of recombinant human N-terminal GST-tagged TLK1 (1 to 766 residues) expressed in Escherichia coli assessed as remaining activity at 1 uM using MBP as substrate incubated for 30 mins in presence of [gamma-33P]ATP by filter binding method relative to control
Sequence of Serine/threonine-protein kinase tousled-like 1 (Homo sapiens) (Q9UKI8 whole entry, the tested form may be a part): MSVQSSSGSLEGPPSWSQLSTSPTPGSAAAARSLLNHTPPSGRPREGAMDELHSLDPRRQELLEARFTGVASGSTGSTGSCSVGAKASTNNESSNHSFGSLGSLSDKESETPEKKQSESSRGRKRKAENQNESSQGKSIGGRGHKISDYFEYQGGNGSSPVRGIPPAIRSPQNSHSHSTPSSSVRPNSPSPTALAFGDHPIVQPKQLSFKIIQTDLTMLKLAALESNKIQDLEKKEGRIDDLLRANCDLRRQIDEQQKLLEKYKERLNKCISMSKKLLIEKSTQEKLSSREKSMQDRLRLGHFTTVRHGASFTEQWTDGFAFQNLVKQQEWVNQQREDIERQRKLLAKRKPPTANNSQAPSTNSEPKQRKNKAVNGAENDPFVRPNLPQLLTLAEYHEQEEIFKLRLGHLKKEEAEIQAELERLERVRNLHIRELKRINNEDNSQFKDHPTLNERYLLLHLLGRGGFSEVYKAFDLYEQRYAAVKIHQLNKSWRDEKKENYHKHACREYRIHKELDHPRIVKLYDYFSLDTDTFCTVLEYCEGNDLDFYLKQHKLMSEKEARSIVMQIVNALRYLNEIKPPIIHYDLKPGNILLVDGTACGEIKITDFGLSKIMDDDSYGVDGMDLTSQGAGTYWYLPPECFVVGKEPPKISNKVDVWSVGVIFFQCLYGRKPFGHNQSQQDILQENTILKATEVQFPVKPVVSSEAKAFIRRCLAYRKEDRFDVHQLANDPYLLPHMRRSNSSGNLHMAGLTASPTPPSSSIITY

[3] = biological target: Mitogen-activated protein kinase 1 (Homo sapiens) (UniProt P28482); assay: Inhibition of recombinant human N-terminal GST-tagged ERK2 (2 to 360 residues) expressed in Escherichia coli assessed as remaining activity at 1 uM using MBP as substrate incubated for 30 mins in presence of [gamma-33P]ATP by filter binding method relative to control
Sequence of Mitogen-activated protein kinase 1 (Homo sapiens) (P28482 whole entry, the tested form may be a part): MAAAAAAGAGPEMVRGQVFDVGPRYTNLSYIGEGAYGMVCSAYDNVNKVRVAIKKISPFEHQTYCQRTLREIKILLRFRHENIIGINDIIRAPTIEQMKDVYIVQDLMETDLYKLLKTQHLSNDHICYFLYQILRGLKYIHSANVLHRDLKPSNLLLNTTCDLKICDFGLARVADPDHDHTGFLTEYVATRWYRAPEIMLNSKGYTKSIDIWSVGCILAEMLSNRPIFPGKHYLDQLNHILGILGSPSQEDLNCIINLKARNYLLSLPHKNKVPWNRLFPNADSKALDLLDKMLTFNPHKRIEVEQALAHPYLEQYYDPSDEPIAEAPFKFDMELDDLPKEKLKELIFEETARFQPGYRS

[4] = biological target: Serine/threonine-protein kinase Nek1 (Homo sapiens) (UniProt Q96PY6); assay: Inhibition of human NEK1 at 1 uM using RBER-CHKtide as substrate in presence of 33P-ATP by ProQinase assay
[5] = biological target: Homeodomain-interacting protein kinase 1 (Homo sapiens) (UniProt Q86Z02); assay: Inhibition of recombinant human N-terminal GST-tagged HIPK1 (158 to 555 residues) expressed in Escherichia coli assessed as remaining activity at 1 uM using MBP as substrate incubated for 30 mins in presence of [gamma-33P]ATP by filter binding method relative to control
Sequence of Homeodomain-interacting protein kinase 1 (Homo sapiens) (Q86Z02 whole entry, looked up, the tested form may be a part): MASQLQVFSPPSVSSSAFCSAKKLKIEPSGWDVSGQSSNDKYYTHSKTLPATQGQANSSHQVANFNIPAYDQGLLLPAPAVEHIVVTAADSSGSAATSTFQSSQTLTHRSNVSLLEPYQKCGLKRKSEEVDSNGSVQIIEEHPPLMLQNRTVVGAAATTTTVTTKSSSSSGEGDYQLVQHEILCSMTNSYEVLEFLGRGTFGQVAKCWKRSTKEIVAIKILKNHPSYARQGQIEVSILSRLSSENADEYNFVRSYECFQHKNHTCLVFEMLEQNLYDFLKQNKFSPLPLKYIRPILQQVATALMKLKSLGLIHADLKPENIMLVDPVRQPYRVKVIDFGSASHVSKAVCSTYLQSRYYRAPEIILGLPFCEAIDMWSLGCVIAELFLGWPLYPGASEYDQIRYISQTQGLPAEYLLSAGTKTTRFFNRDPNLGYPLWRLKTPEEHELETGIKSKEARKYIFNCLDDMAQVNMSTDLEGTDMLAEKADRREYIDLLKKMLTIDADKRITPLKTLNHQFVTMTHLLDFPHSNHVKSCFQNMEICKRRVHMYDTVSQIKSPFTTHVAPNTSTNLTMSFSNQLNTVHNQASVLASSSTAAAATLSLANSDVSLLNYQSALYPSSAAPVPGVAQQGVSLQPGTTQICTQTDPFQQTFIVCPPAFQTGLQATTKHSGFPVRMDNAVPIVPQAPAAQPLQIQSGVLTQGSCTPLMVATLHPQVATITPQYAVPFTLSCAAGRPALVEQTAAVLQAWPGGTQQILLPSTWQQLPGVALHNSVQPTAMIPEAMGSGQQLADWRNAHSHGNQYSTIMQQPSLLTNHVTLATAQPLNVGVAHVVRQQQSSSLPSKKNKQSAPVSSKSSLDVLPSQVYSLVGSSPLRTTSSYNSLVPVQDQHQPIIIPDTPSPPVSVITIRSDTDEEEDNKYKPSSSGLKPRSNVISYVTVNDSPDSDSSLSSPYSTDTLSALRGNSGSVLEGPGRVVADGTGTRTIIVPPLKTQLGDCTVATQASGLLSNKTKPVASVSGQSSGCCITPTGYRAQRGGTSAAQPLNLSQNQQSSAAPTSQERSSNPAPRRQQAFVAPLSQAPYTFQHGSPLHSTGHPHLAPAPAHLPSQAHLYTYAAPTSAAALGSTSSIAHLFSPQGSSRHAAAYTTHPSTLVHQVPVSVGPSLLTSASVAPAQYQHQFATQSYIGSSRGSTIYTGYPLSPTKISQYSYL

[6] = biological target: Mitogen-activated protein kinase kinase kinase kinase 5 (Homo sapiens) (UniProt Q9Y4K4); assay: Inhibition of MAP4K5 (unknown origin) assessed as remaining activity at 1 uM relative to control
Procedure, shortened: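 Dundee panel of 140 protein kinases, tested at a single 1 μM concentration. Each assay was run in triplicate. Remaining activity is expressed relative to a control reaction without inhibitor, as mean ± S.D. Conditions for each kinase were those of the screening centre.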

[7] = biological target: Mitogen-activated protein kinase kinase kinase kinase 2 (Homo sapiens) (UniProt Q12851); assay: Inhibition of human MAP4K2 at 1 uM using 3xChocktide-PKC as substrate in presence of 33P-ATP by ProQinase assay
[8] = test system: RAC-alpha serine/threonine-protein kinase (Homo sapiens), P31749 [S473D]; assay: Inhibition of recombinant human His6-tagged PKBalpha S473D mutant (118 to 480 residues) expressed in baculovirus infected Sf21 cells assessed as remaining activity at 1 uM using crosstide peptide as substrate incubated for 30 mins in presence of [gamma-33P]ATP by filter binding method relative to control
[9] = biological target: Serine/threonine-protein kinase PAK 2 (Homo sapiens) (UniProt Q13177); assay: Inhibition of human PAK2 at 1 uM using bio-4xCHKT as substrate in presence of 33P-ATP by ProQinase assay
[10] = biological target: Casein kinase I isoform delta (Homo sapiens) (UniProt P48730); assay: Inhibition of human CK1delta at 1 uM using casein as substrate in presence of 33P-ATP by ProQinase assay
Sequence of Casein kinase I isoform delta (Homo sapiens) (P48730 whole entry, looked up, the tested form may be a part, canonical isoform): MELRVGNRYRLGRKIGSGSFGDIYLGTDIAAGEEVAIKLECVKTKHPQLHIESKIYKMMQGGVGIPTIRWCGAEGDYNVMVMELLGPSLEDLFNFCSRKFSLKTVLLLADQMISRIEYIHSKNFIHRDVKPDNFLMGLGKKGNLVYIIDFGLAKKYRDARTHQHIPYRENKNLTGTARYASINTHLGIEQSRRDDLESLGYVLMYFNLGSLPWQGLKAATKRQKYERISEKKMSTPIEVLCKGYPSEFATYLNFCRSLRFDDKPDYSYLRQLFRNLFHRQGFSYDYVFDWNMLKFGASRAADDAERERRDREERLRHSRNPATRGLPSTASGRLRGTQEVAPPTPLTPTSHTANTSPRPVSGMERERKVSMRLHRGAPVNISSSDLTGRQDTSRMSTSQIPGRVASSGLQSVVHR

[11] = biological target: MAP kinase-activated protein kinase 2 (Homo sapiens) (UniProt P49137); assay: Inhibition of recombinant human N-terminal GST/C-terminal Myc-tagged MAPKAPK2 (46 to 400 residues) expressed in Escherichia coli assessed as remaining activity at 1 uM using KKLNRTLSVA as substrate incubated for 30 mins in presence of [gamma-33P]ATP by filter binding method relative to control
Sequence of MAP kinase-activated protein kinase 2 (Homo sapiens) (P49137 whole entry, looked up, the tested form may be a part): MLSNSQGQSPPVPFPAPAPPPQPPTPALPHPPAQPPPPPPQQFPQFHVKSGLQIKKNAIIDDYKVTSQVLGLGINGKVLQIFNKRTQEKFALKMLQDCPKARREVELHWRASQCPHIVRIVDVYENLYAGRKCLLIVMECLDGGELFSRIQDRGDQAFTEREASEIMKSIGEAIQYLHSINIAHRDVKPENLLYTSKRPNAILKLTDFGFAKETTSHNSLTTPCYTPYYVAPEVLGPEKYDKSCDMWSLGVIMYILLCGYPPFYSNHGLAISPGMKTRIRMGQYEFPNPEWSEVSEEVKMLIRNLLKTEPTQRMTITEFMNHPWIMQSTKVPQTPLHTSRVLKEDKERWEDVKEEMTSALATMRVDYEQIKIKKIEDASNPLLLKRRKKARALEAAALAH

[12] = biological target: Beta-adrenergic receptor kinase 1 (Homo sapiens) (UniProt P25098); assay: Inhibition of human GRK2 at 1 uM using casein as substrate in presence of 33P-ATP by ProQinase assay
Sequence of Beta-adrenergic receptor kinase 1 (Homo sapiens) (P25098 whole entry): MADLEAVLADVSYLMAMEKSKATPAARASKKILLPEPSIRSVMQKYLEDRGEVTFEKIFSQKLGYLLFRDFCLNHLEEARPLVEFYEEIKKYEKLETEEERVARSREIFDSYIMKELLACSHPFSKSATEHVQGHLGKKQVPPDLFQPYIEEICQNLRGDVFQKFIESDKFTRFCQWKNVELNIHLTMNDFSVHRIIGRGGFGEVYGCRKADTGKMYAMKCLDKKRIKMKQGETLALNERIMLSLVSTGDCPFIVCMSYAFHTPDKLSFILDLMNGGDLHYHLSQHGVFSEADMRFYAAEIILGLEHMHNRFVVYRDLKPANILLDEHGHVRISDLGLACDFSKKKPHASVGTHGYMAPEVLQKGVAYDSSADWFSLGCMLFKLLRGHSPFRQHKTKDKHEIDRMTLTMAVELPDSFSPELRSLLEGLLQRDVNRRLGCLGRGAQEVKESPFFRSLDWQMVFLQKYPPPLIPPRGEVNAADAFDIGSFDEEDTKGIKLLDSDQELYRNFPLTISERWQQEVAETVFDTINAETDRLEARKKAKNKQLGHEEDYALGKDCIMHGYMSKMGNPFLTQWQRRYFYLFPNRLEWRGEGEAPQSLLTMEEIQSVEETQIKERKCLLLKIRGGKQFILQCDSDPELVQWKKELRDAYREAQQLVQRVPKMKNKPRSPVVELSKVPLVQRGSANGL

[13] = biological target: Mitogen-activated protein kinase kinase kinase 10 (Homo sapiens) (UniProt Q02779); assay: Inhibition of human MAP3K10 at 1 uM using histon H2B as substrate in presence of 33P-ATP by ProQinase assay
U2OS [14] = assay: Inhibition of PI3K in human U2OS cells expressing FLAG-tagged SGK3 assessed as reduction in NDRG1 phosphorylation at T346 residues at 0.01 to 1 uM 1 hr by immunoblot analysis; format: cell-based; settings: dose 0.01-1 µM; procedure, shortened: as §1
[15] = biological target: Serine/threonine-protein kinase BRSK2 (Homo sapiens) (UniProt Q8IWQ3); assay: Inhibition of recombinant human N-terminal His6-tagged BRSK2 (2 to 674 residues) expressed in baculovirus infected Sf21 cells assessed as remaining activity at 1 uM using KKLNRTLSFAEPG as substrate incubated for 30 mins in presence of [gamma-33P]ATP by filter binding method relative to control
Sequence of Serine/threonine-protein kinase BRSK2 (Homo sapiens) (Q8IWQ3 whole entry, the tested form may be a part): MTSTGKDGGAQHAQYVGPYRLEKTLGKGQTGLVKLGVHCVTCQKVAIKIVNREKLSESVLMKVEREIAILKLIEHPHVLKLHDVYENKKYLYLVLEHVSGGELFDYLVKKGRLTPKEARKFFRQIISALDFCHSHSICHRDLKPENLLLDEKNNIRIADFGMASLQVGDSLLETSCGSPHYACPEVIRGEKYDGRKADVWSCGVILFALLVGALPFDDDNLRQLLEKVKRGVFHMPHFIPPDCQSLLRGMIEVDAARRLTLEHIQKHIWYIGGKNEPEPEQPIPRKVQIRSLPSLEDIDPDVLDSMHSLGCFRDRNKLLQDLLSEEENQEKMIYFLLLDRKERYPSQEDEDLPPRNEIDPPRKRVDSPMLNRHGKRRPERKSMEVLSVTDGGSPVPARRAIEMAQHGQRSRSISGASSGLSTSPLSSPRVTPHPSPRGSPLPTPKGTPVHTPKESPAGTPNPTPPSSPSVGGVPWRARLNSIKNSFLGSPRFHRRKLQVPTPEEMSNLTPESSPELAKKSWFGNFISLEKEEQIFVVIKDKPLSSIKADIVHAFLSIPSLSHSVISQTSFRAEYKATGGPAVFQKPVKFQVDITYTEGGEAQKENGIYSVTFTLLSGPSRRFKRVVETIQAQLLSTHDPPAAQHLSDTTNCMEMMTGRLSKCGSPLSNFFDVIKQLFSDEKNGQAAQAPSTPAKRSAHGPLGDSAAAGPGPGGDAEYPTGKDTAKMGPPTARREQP

[16] = biological target: Glycogen synthase kinase-3 beta (Homo sapiens) (UniProt P49841); assay: Inhibition of recombinant human His6-tagged GSK3beta (2 to 420 residues) expressed in baculovirus infected Sf21 cells assessed as remaining activity at 1 uM using phospho-GS2 peptide as substrate incubated for 30 mins in presence of [gamma-33P]ATP by filter binding method relative to control
Sequence of Glycogen synthase kinase-3 beta (Homo sapiens) (P49841 whole entry, looked up, the tested form may be a part): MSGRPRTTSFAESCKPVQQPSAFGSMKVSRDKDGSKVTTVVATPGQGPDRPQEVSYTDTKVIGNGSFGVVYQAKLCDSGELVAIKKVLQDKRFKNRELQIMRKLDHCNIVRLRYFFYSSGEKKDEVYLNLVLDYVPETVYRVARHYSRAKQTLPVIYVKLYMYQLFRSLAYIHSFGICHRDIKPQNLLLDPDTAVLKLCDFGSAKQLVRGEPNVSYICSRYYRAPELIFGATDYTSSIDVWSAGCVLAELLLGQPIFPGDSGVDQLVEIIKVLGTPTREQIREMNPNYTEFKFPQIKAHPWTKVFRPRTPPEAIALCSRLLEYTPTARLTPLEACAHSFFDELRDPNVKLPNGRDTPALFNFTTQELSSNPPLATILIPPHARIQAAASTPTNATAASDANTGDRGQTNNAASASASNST

[17] = biological target: T1, 3-phosphoinositide-dependent protein kinase 1 (Homo sapiens) (UniProt O15530); assay: Inhibition of recombinant human His6-tagged PDK1 (52 to 556 residues) expressed in baculovirus infected Sf21 cells assessed as remaining activity at 1 uM using PDKtide as substrate incubated for 30 mins in presence of [gamma-33P]ATP by filter binding method relative to control
T1 sequence (whole entry): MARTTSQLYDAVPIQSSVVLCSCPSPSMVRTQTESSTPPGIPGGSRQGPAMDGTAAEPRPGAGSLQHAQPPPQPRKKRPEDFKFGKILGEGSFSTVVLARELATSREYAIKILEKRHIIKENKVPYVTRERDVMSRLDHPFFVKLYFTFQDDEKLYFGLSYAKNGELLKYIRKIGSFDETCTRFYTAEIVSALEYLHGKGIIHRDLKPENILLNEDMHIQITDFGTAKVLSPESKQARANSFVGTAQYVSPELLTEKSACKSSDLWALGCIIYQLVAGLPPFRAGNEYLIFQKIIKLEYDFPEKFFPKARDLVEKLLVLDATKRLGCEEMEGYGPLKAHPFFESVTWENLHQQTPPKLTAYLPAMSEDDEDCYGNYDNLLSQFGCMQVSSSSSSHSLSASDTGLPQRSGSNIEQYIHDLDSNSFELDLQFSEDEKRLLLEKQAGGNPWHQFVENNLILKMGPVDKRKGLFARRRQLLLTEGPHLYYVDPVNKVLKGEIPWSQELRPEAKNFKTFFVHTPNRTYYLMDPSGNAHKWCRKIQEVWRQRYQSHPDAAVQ

## CC(C)(O)CNc1ncc(-c2ccnc(Nc3ccnc(Cl)c3)n2)c(CC2CC2)n1
U2OS [1]
  inhibition: inactive
[2]
  Activity: 100%
[3]
  Activity: 116%
[4]
  inhibition: inactive
[5]
  Activity: 108%
[6]
  Activity: 105%
[7]
  inhibition: inactive
[8]
  Activity: 116%
[9]
  inhibition: inactive
[10]
  inhibition: inactive
[11]
  Activity: 110%
[12]
  inhibition: inactive
[13]
  inhibition: inactive
U2OS [14]
  inhibition: Active
[15]
  Activity: 98%
[16]
  Activity: 51%
[17]
  Activity: 105%
